Laboratory results from publication PMC2651159 (Bioorganic & medicinal chemistry letters, 2008).
pIC50: −log10 of the molar value.

Columns and labels:
[1] = tested on: Cryptosporidium parasite growth; settings: cited from earlier work
ChTS-DHFR [2] = molecular target: T1, ChTS-DHFR (Cryptosporidium hominis, UniProt A0A0S4TER9); assay: Steady-state spectroscopic enzyme inhibition assay; type: biochemical; settings: for Potency against ChTS-DHFR relative to FMN (in words): among the 50 compounds tested
TS reaction of ChTS-DHFR = assay: Inhibition of the TS reaction alone; type: biochemical, Cryptosporidium hominis; settings: 300 μM FMN
ChTS-DHFR [3] = molecular target: T1, ChTS-DHFR; assay: Pre-steady-state burst amplitude dose response; type: binding; settings: substrate in slight excess over enzyme
Method in brief: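 Pre-steady-state kinetics of the DHFR step were observed on the millisecond time scale, with H2F substrate in slight excess over ChTS-DHFR. Burst amplitude was recorded across a dose series of test compound. Amplitude versus concentration was fit to a hyperbolic curve to derive a dissociation constant (Kd).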

DHFR of ChTS-DHFR [4] = assay: Steady-state competition assay; type: biochemical, Cryptosporidium hominis
DHFR of ChTS-DHFR [5] = assay: DHFR single-enzyme turnover; type: biochemical, Cryptosporidium hominis; settings: enzyme in five-fold excess of H2F
T. gondii TS-DHFR = molecular target: T2, T. gondii TS-DHFR (Toxoplasma gondii, UniProt Q07422); assay: Enzyme inhibition assay, T. gondii TS-DHFR; type: biochemical
T2 sequence (Q07422 1-610): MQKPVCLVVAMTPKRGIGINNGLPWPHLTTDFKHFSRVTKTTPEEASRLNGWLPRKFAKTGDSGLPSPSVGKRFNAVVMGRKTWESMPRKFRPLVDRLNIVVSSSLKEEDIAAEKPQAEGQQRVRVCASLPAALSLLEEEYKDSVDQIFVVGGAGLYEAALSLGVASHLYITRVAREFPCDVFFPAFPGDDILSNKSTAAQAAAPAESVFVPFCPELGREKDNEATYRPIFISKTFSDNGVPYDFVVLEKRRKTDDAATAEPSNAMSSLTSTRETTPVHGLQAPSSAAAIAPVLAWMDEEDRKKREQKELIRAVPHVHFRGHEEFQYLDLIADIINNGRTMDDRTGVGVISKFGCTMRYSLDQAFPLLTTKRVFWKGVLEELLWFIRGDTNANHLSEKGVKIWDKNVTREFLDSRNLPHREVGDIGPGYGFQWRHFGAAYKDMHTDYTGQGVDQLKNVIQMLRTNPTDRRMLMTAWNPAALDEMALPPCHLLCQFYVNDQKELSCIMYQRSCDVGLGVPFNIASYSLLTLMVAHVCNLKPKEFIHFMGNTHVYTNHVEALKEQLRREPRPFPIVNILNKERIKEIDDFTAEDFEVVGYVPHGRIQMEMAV
Method in brief: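 IC50 determined for the test compound against T. gondii TS-DHFR. Enzyme and ligand concentrations were the same as in parallel runs on C. hominis TS-DHFR, human DHFR and human TS. Values are averages of at least three independent experiments.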

ChTS-DHFR R190G mutant = assay: Inhibition of mutant ChTS-DHFR R190G; type: biochemical, Cryptosporidium hominis; settings: preliminary analysis

Q: For `CC(=O)Oc1ccccc1C(=O)Nc1ncc([N+](=O)[O-])s1` [nitazoxanide], which “Concentration range inhibiting parasite growth” value [1] is on record?
A: The value was 1 to 40 µM.

Q: With `COc1cccc2c1C(=O)C1=C(C2=O)C(O)C2=C(C1O)[C@@H](C[C@@H]1C[C@H](N)[C@@H](O)[C@H](C)O1)C[C@@](O)(/C(C)=N/NC(=O)c1ccccc1)C2` (stereo partly drawn) [Rubidazone] as the compound, how does the pIC50 (ChTS-DHFR [2]) read?
A: The pIC50 was under 3.30.

Q: With `COC1=C(N)C(=O)c2nc(-c3nc(C(=O)O)c(C)c(-c4ccc(OC)c(OC)c4O)c3N)ccc2C1=O` [Streptonigrin] as the compound, how does the “Potency against ChTS-DHFR relative to FMN (in words)” value (ChTS-DHFR [2]) read?
A: Its value is “comparable potency”.

Q: With `Cc1cc2nc3c(=O)[nH]c(=O)nc-3n(C[C@H](O)[C@H](O)[C@H](O)COP(=O)(O)O)c2cc1C` [FMN, Flavin mononucleotide] as the compound, how does the “Inhibition of the TS reaction alone” value (TS reaction of ChTS-DHFR) read?
A: Its value is “little inhibition”.

Q: What about the “Effect on DHFR burst amplitude” value (ChTS-DHFR [3]) of the same compound?
A: The value was “dose-dependent decrease”.

Q: What about the “Mode of inhibition with respect to H2folate” value (DHFR of ChTS-DHFR [4]; 200 μM FMN) of the same compound?
A: Its value is “noncompetitive (mixed)”.

Q: What about the “Mode of inhibition with respect to NADPH” value (DHFR of ChTS-DHFR [4]; 200 μM FMN) of the same compound?
A: The value was “uncompetitive”.

Q: What about the “Vmax, H2F varied” value (DHFR of ChTS-DHFR [4]; in the presence of 200 μM FMN (no inhibitor: 2.35 ± 0.04)) of the same compound?
A: Its value is 1.8 ± 0.1 µmol/min.

Q: What about the “Vmax, NADPH varied” value (DHFR of ChTS-DHFR [4]; in the presence of 200 μM FMN (no inhibitor: 2.37 ± 0.03)) of the same compound?
A: The value was 1.77 ± 0.01 µmol/min.

Q: What about the “Effect on rate of chemistry, DHFR single turnover” value (DHFR of ChTS-DHFR [5]; 500 μM FMN) of the same compound?
A: The value was “no decrease”.

Q: And the “Effect on amplitude of the single-turnover plot” value (DHFR of ChTS-DHFR [5])?
A: Its value is “dose-dependent decrease”.

Q: And the “Change in IC50 on varying enzyme concentration” value (ChTS-DHFR [2]; enzyme concentration varied from 80 to 250 nM)?
A: The value was “no resulting change”.

Q: What about the “Inhibition of TS-DHFR from Toxoplasma gondii (in words)” value (T. gondii TS-DHFR) of the same compound?
A: The value was “did not inhibit”.

Q: What about the “Inhibitory effect on R190G mutant less than that against WT ChTS-DHFR” value (ChTS-DHFR R190G mutant) of the same compound?
A: The value was “approximately 20%”.

Q: With `CC(=O)N1CCN(c2ccc(OCC3COC(Cn4ccnc4)(c4ccc(Cl)cc4Cl)O3)cc2)CC1` (stereo not drawn) [Ketoconazole, reference compound] as the compound, how does the pIC50 (ChTS-DHFR [2]) read?
A: Its pIC50 is under 3.30.

Q: With `C[C@H]1O[C@@H](O[C@H]2[C@@H](O)C[C@H](O[C@H]3[C@@H](O)C[C@H](O[C@H]4CC[C@@]5(C)[C@H](CC[C@@H]6[C@@H]5C[C@@H](O)[C@]5(C)[C@@H](C7=CC(=O)OC7)CC[C@]65O)C4)O[C@@H]3C)O[C@@H]2C)C[C@H](O)[C@@H]1O` [Digoxin, reference compound] as the compound, how does the pIC50 (ChTS-DHFR [2]) read?
A: Its pIC50 is under 3.30.

Q: With `Cc1cc2nc3c(=O)[nH]c(=O)nc-3n(C[C@H](O)[C@H](O)[C@H](O)CO)c2cc1C` [riboflavin] as the compound, how does the “Potency against ChTS-DHFR relative to FMN (in words)” value (ChTS-DHFR [2]) read?
A: The value was “comparable potency”.

Q: With `CC(=O)N[C@@H]1[C@@H](O)[C@H](O[C@@H]2O[C@H](CO)[C@@H](O)[C@H](O)[C@H]2NC(C)=O)[C@@H](CO)O[C@H]1O` [Chitodextrin] as the compound, how does the pIC50 (ChTS-DHFR [2]) read?
A: Its pIC50 is under 3.30.
